Shown are actives, neighbours in structure and some others; about 2.6% of the full set was active somewhere.
CHT allo act: allosterically activates the human high affinity choline transporter; CHT-expressing cells, membrane potential dye, choline EC20; stronger effect = higher value; LV-AA mutant CHT in HEK293 cells; B-score at 10 µM; 310,000 compounds, 0.49% hits; AID 488977;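 active = initial fluorescence not abnormally high and integrated response B-score, plate-corrected, over 3 SD above library mean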
KCC2 mod: KCC2 (human) Cl- transport modulation | Q9H2X9 | KCC2 cells, thallium flux FluoZin-2 fluorescence | B-score of Tl+ flux slope (higher = more flux/activation; lower = inhibition) at 10 µM | 190,000 compounds, 2.2% hits | AID 1456;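 active = thallium flux slope and its plate-corrected score both differing from the plate sample mean at a set confidence after two filtering rounds, in either direction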;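 note: slope of fluorescence scaled to starting intensity during 10 to 20 s after thallium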
CHT inh: inhibits the human high affinity choline transporter; Q9GZV3; 310,000 compounds, 0.86% hits; CHT-expressing cells, membrane potential dye, choline response; stronger effect = lower value; B-score at 10 µM;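 active = B-score over 3 SD under the library average, and starting fluorescence ratio not unusually high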;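 note: choline stimulus applied at its EC90 after an EC20 pre-addition; B-score computed on integrated fluorescence ratio after choline addition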
Rad51 HR inh: Rad51 (human) homologous recombination inhibition; Q06609; hRad51 DNA strand exchange, fluorescence dequenching; 200,000 compounds, 0.085% hits; inhibition, % at 10 µM; AID 1385;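 active = inhibition above 40% at the single screening dose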;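 note: 0% = DMSO control wells and 100% = blanks with heterologous ssDNA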
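Material: Human Rad51 nucleoprotein filaments preassembled on unlabelled ssDNA | Also added: Labelled 47-mer dsDNA for strand exchange | Dosing: Single dose, 10 µM final compound | Schedule: 30-min compound preincubation and 15-min exchange, both room temperature | Technique: Fluorescence dequenching at 485/520 nm | Measure: Percent inhibition relative to plate controls and blanks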
KCC2 sec1: KCC2 (human) modulation, secondary assay | HEK293-KCC2, thallium flux, FluoZin2 fluorescence; stronger effect = higher value | 3,700 compounds, 15% hits | normalised thallium flux (F/F0 slope) at 10 µM | AID 1713 | shares compounds with KCC2 mod;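 active = thallium flux slope above the same plate's solvent-only control mean plus 3 SD; inconclusive = the two replicate wells disagree; inactive = no significant difference from solvent-only control wells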
KCC2 bumet counter: thallium flux despite bumetanide block in KCC2 cells, secondary assay 3. shares compounds with KCC2 mod. HEK293-KCC2 + bumetanide/ouabain, thallium flux FluoZin2; stronger effect = higher value. 3,700 compounds, 49% hits. normalized thallium flux at 10 µM;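 active = thallium entry rate above the same plate's blocked-transporter control wells by more than 3 SD; inconclusive = the two repeat wells disagree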;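 note: raw slope of fluorescence over initial fluorescence between 10 and 20 s after thallium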
KCC2 sec2: confirmation of human KCC2 transport modulators | HEK293-KCC2, thallium flux FluoZin2 fluorescence; actives lie on both sides; F/F0 rise rate, 10–20 s post-thallium | normalized thallium flux at 10 µM | AID 1715 | shares compounds with KCC2 mod | 3,700 compounds, 23% hits;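 active = thallium flux slope more than 3 SD above or below the plate's solvent-only control mean, mostly below; inconclusive = the two repeat wells disagreed; inactive = no significant shift from solvent-only controls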;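 note: raw slope with 0.1% DMSO as baseline and bumetanide as block control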
HEK293 Tl flux: parental HEK flux effect, counter-screen; HEK293 parental cells, thallium flux FluoZin2, ouabain; baseline-ratio fluorescence slope, 10–20 s after thallium; shares compounds with KCC2 mod; thallium flux rate (normalised fluorescence) at 10 µM; 3,700 compounds, 46% hits;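 active = thallium flux rate significantly above the same plate's solvent-only control wells, beyond their mean plus 3 SD; inconclusive = the two replicate wells gave conflicting results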
KCC2 ouabain: confirmation of human KCC2 modulators with ouabain. raw Tl+ flux slope (below DMSO = inhibition, above = activation) at 10 µM. HEK293-KCC2, thallium flux FluoZin2 fluorescence; bidirectional: low = inhibitor, high = activator. shares compounds with KCC2 mod. 3,700 compounds, 48% hits;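 active = thallium flux slope beyond 3 SD from same-plate DMSO control mean in most replicates, usually higher, sometimes lower; inconclusive = repeat tests gave conflicting results; inactive = no significant difference from controls in most replicates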;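 note: slope of initial-normalized fluorescence between seconds 10 and 20 after thallium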
HEK293 Tl flux2: acts in parental HEK cells, second KCC2 counter-screen | shares compounds with KCC2 mod | HEK293 parental, thallium flux FluoZin-2 fluorescence slope | thallium flux slope at 10 µM | 3,700 compounds, 33% hits | AID 1718;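 active = thallium flux slope above the same plate's solvent-control mean plus 3 SD in both duplicate wells; inconclusive = duplicate wells that disagreed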;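 note: run without ouabain in cells lacking the KCC2 cotransporter; slope of fluorescence scaled to its starting value between 10 and 20 s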
An asterisk follows results filed as active; i = inactive; u = inconclusive; x = not tested or not shown.

SMILES	CHT allo act	KCC2 mod	CHT inh	Rad51 HR inh	KCC2 sec1	KCC2 bumet counter	KCC2 sec2	HEK293 Tl flux	KCC2 ouabain	HEK293 Tl flux2
O=S(=O)(c1ccccc1F)N1CCN(c2nc3ccccc3s2)CC1	i	0.16	i	-17	x	x	x	x	x	x
COc1ccc2c(c1)O[C@@H](c1cccc(C(F)(F)F)c1)[C@H](O)C2=O	i	8.8*	i	x	0.0078	0.0093*	0.031	0.011*	u	u
COc1cccc(CNS(=O)(=O)c2cn(C)cn2)c1	i	7.2*	i	x	0.0062	0.0046	0.033	0.0076	0.019	0.011
CN1CCN(CC(=O)Nc2nc(-c3ccccc3)cs2)CC1	i	x	i	x	0.0082	0.0087*	0.032	0.0088	0.021	0.011
Cc1cc(OCC(=O)NCC2CCC(C(=O)O)CC2)c2c(C)c(Cc3ccccc3)c(=O)oc2c1 (stereo not drawn)	i	x	i	x	x	x	x	x	x	x
O=C(NC(=S)Nc1c(Cl)ccc2nsnc12)c1ccco1	i	19*	i	-11	0.021*	0.067*	0.037	0.025*	0.045*	0.015*
Cc1nc2ccccc2c2c1C(=O)N(C1CCCCCCC1)C2=O	i	-4.8*	i	-2	0.01	u	0.033	0.0076	0.022	0.01
CN(Cc1ccccc1)S(=O)(=O)c1ccc(Cl)c(C(=O)NCCc2ccccn2)c1	i	-4.4*	i	-6	0.0073	0.005	0.018*	0.0068	0.012*	0.0092
CCOCCn1c(N2CCN(c3ccc(OC)cc3)CC2)nc2c1c(=O)n(C)c(=O)n2C	i	-0.46	i	2	x	x	x	x	x	x
C=CCn1c(-c2cc3cccc(OC)c3o2)n[nH]c1=S	i	3.7*	i	4	0.0051	0.014*	0.032	0.013*	u	0.016*
O=C(NCc1ccccc1C(F)(F)F)C1CC(c2cccc(F)c2)=NO1 (stereo not drawn)	i	-2.7*	i	-2	0.0074	0.0046	0.027	0.0069	0.018	0.0089
CCOC(=O)CNC(=O)Cn1cnc2c(nnn2-c2ccccc2)c1=O	i	x	i	x	x	x	x	x	x	x
O=C(NC1CCCCCC1)c1ccc(CS(=O)Cc2ccccc2Cl)o1 (stereo not drawn)	i	x	i	x	x	x	x	x	x	x
CCOc1ccc(C(=O)NCC(=O)NNC(=O)CN(C)S(=O)(=O)c2ccc(Cl)cc2)cc1	i	x	i	x	x	x	x	x	x	x
CC1=NN(C(=O)c2ccoc2C)C(O)(C(F)(F)F)C1 (stereo not drawn)	i	0.37	i	1	x	x	x	x	x	x
COc1ccc(S(=O)(=O)N2CCOC23CCN(S(=O)(=O)c2ccc(Cl)cc2)CC3)cc1	i	x	i	x	x	x	x	x	x	x
COc1ccc(C=O)cc1Cn1ccnc1C	i	0.0046	i	10	x	x	x	x	x	x
CCOC(=O)c1oc2ccccc2c1COC(=O)CNC(=O)c1ccco1	i	x	i	x	x	x	x	x	x	x
CCOc1[nH]n(-c2ccc(Cl)cc2)c(=O)c1C=Nc1ccc(Cl)cc1	i	0.42	i	5	x	x	x	x	x	x
CCOc1ccc2nc(SC3CC(=O)N(c4ccc(OC)cc4OC)C3=O)sc2c1 (stereo not drawn)	i	5.8*	i	22	0.007	0.013*	0.035	0.014*	u	0.017*
O=C(Nc1ccc(F)c(Cl)c1)C1CC2CCC1C2 (stereo not drawn)	i	x	i	x	x	x	x	x	x	x
Cc1cc(C(=O)CSc2nnc(Cc3ccccc3)o2)c(C)n1Cc1ccc2c(c1)OCO2	i	-0.27	i	2	x	x	x	x	x	x
Cc1cc(C(=O)COC(=O)C2=NNC(=O)CC2)c(C)n1-c1ccccc1	i	x	i	1	x	x	x	x	x	x
COc1cccc(CNC(=S)NC2CCCC2)c1	i	-0.56	i	-3	x	x	x	x	x	x
CCN1CCN(C(c2ccccc2)c2nnnn2Cc2ccccc2)CC1 (stereo not drawn)	i	-4.9*	i	-2	0.014	0.0052	0.03	0.0073	0.016	0.0091
SMILES	CHT allo act	KCC2 mod	CHT inh	Rad51 HR inh	KCC2 sec1	KCC2 bumet counter	KCC2 sec2	HEK293 Tl flux	KCC2 ouabain	HEK293 Tl flux2
O=C(CSc1nc2ccccc2o1)N/N=C/c1ccco1	i	x	i	x	x	x	x	x	x	x
Oc1ccc(Cl)cc1C=Nc1ccc2c3c(cccc13)CC2	i	0.031	i	-15	x	x	x	x	x	x
O=C(COc1ccc(Cl)cc1Cl)Nc1c(-c2cccs2)nc2ccccn12	i	0.11	i	3	x	x	x	x	x	x
CC(C)C1Cc2c(sc(NC(=S)NC(=O)c3ccccc3)c2C#N)CO1 (stereo not drawn)	i	1.1	i	1	x	x	x	x	x	x
Cc1ccc(-c2nn(-c3ccc(F)cc3)cc2C(=O)NC2CCC(O)CC2)cc1 (stereo not drawn)	i	x	i	x	x	x	x	x	x	x
O=C(Nc1cc(=O)[nH]c2nc(-c3ccccc3)nn12)c1ccccc1Cl	i	-3.2*	i	-6	0.0081	0.0066	0.03	0.0068	u	u
Cc1cccc(C)c1Nc1nnc(SCC(=O)NC(=O)c2cccn2C)s1	i	-4.7*	i	-8	0.0071	0.0048	0.028	0.0047*	0.014*	0.0082
CS(=O)(=O)c1ccccc1C(=O)Nc1ccc(-c2nc3ccccc3[nH]2)cc1	i	x	i	x	x	x	x	x	x	x
COc1ccc(-c2cn(CCC(=O)NCc3ccc(C)cc3)c(CCN)n2)cc1	i	x	i	x	x	x	x	x	x	x
Cn1c(SCC(=O)NCc2ccccc2)nc2ccccc21	i	-0.62	i	x	u	0.0041	0.03	0.0074	0.019	0.0098
O=C(NNC(=S)Nc1cccc(C(F)(F)F)c1)c1ccc(Cl)cc1Cl	i	6.3*	i	-2	0.006	0.027*	0.033	0.021*	u	0.022*
O=C(Nc1nnc(SCc2ccc(F)cc2)s1)c1ccccn1	x	44*	x	22	0.0066	0.039*	u	0.036*	0.036*	0.027*
CCOC(=O)c1c(NC(=S)Nc2ccc(OC)cc2)sc2c1CCCCC2	i	4.7*	i	0	0.011	0.011*	0.033	0.012*	0.023	0.012
O=[N+]([O-])c1cccc(N/N=C/c2cccc3ccccc23)c1	i	1.9	i	-7	x	x	x	x	x	x
COCCN1C(=O)C(O)=C(C(=O)c2ccco2)C1c1cccc(Oc2ccccc2)c1 (stereo not drawn)	i	-6.9*	i	-4	0.009	0.0058	u	0.0063*	0.017*	0.01

High-throughput results (PubChem BioAssay)
